DENV2 CPE = inhibitors of DENV2 cytopathic effect, primary screen, cell-based, plate reader, single concentration; DENV2-infected cells, cytopathic effect rescue; hit rate 1.7% among 350,000; CPE inhibition, % at 9.99 µM; AID 651640, 2012; in the data active = CPE inhibition above about 20%, passing the limit was not always enough; inconclusive = no clear call, values can overlap the other calls; tested in BHK-21 cells;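 note: 0% = median of neutral control wells and 100% = median of positive control wells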
Xi reactivation = activators of inactive X chromosome reactivation, primary screen, imaging, XiGFP fibroblasts, GFP high-content imaging, set 2; XiGFP mouse fibroblasts, % GFP-positive cells imaging, 3 d; cells co-treated with 5-aza-dC sensitizer; scaled so ellipticine positive control = 100%; activation, % at 7.58 µM; hit rate 0.055% among 360,000; AID 743238, 2013;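 active = mean normalized replicate activation at least 10% and every replicate at or above 10%; inconclusive = only one of the two criteria met; inactive = mean below 10% and not all replicates reach 10%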;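 note: 0% = median of on-plate neutral control wells and 100% = ellipticine 6 µM median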
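Material: SV40-immortalized XiGFP fibroblast cells, line 68-5-11 | Buffer or medium: DMEM containing 5-aza-dC | Dosing: One concentration, pinned | Times: 3 d treatment, 15 min room-temperature fixation | Controls: Ellipticine 6 µM positive control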
C2C12 statin = suppressors of statin myotoxicity in C2C12 myotubes, primary screen, cell-based, single point, plate reader; C2C12 myotubes + simvastatin, ATP luminescence, 48 h; scaled: DMSO 0, geranylgeraniol control 100; rescue of ATP level, % at 7.49 µM; hit rate 0.78% among 330,000; AID 602340, 2012;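 active = mean ATP rescue above about 67%, or every replicate alone reaching that limit, limit read from the data, passing the limit was not always enough; inconclusive = no clear call, values can overlap the other calls; inactive = mean under the limit and some replicate under it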;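 note: myotubes were challenged with 10 µM simvastatin during compound exposure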
Cneo AK release = Cryptococcus neoformans cell lysis inducers, primary screen, AK release luminescence, single concentration | C. neoformans lysis, adenylate kinase release luminescence, 4 h; normalised: neutral wells 0, clomiphene wells 100 | lysis activity, % at 15 µM | hit rate 0.2% among 360,000 | AID 651654, 2012;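 active = mean lysis activity across replicates of at least 80%, whatever share of replicates individually reach that level; inactive = mean lysis activity below 80%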
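Assay system: Cryptococcus neoformans yeast cells / Dosing: single-point compound dose / Timing: 4 h at 37 °C static, read 1 h later / Measured by: luminescence of released adenylate kinase using an AK detection reagent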
Numbers without * were called inactive; ? = inconclusive; nt = no result given. An excerpt weighted towards active compounds, which were near 2.1% of everything screened.

SMILES | DENV2 CPE | Xi reactivation | C2C12 statin | Cneo AK release
C[C@@H]1CCCCO[C@H](CN(C)C(=O)c2ccncc2)[C@H](C)CN([C@@H](C)CO)C(=O)c2cc(NC(=O)C3CCCCC3)ccc2O1 | 1 | 1 | -8 | -2
COc1ccc(-c2ccc3n(c2=O)C[C@@H]2[C@@H](CO)[C@H](C(=O)Nc4ccccc4)N(C)[C@H]32)cc1 | ? | 0 | nt | nt
CC1(C)CC[C@]2(C(=O)O)CC[C@]3(C)C(=CC[C@@H]4[C@@]5(C)CC[C@H](O[C@@H]6O[C@H](C(=O)O)[C@@H](O)[C@H](O[C@@H]7OC[C@H](O)[C@H](O)[C@H]7O)[C@H]6O)C(C)(C)[C@@H]5CC[C@]43C)[C@@H]2C1 | -2 | 0 | -40 | -6
CN1/C(=C\C=Nc2ccccc2)C(C)(C)c2ccccc21 | nt | nt | 85* | -1
O=C(c1cnccn1)N1CC[C@@H]2[C@H]1c1cc(-c3ccccc3)ccc1N[C@@H]2CO | 3 | 0 | -8 | -2
C[C@H](CO)N1C[C@H](C)[C@@H](CN(C)S(=O)(=O)c2cn(C)cn2)Oc2ccc(NC(=O)Cc3ccccc3)cc2CC1=O | -2 | 0 | -22 | -5
COc1ccc(CN(C)C[C@@H]2Oc3ccc(NC(=O)NC4CCCCC4)cc3CC(=O)N([C@H](C)CO)C[C@H]2C)cc1 | -4 | 0 | 26 | 2
O=C1CCC[C@@H]2Cc3nc4cc5c(cc4cc3[C@@H]3CCN1[C@H]23)OCO5 | -7 | 0 | 80* | -2
O=C(C1=C[C@H](c2ccc(C(F)(F)F)cc2)C[C@H](OCc2ccc(CO)cc2)O1)N1CCCC1 | 0 | nt | nt | -4
C[C@H](CO)N1C[C@H](C)[C@H](CN(C)S(=O)(=O)c2cccs2)Oc2ccc(NC(=O)Nc3ccccc3)cc2CC1=O | -6 | 0 | -58 | -5
COc1ccc(CN(C)C[C@@H]2OCCCC[C@@H](C)Oc3ccc(NS(=O)(=O)c4cccs4)cc3C(=O)N([C@@H](C)CO)C[C@H]2C)cc1 | 27* | 0 | nt | 6
O=C1CCC([N+](=O)[O-])C(c2ccc(Cl)cc2Cl)N1 (stereo unspecified) | nt | nt | 70* | 1
Cc1ccc(O)c(N=Nc2ccc(S(=O)(=O)N3CCCC3)cc2)c1 | -1 | 61* | -1 | -4
COc1ccc2c3c([nH]c2c1)[C@H](CO)N(C(=O)NC1CCCC1)CC31CCN(C(=O)Nc2cccc(F)c2)CC1 | 5 | 0 | nt | nt
CCN(CC)S(=O)(=O)c1ccc(N2CCOCC2)c(NC(=O)c2ccccc2)c1 | 26* | 0 | nt | nt
C[C@H](CO)N1C[C@H](C)[C@@H](CN(C)CC2CCCCC2)OCCCC[C@H](C)Oc2ccc(NC(=O)Nc3ccc4c(c3)OCO4)cc2C1=O | -7 | 0 | 70* | 1
Cc1cc(C)c(C(=O)NC2CCCc3c2cnn3-c2ccc(C)c(C)c2)c(=O)[nH]1 (stereo unspecified) | 106* | 0 | -1 | -3
Cc1ccc(S(=O)(=O)Nc2ccc3c(c2)CC(=O)N([C@H](C)CO)C[C@@H](C)[C@@H](CN(C)S(=O)(=O)c2ccc(C)cc2)O3)cc1 | -2 | 0 | -43 | -1
CC(C)NC(=O)N(C)C[C@H]1Oc2ccc(NC(=O)Cn3cnnn3)cc2C(=O)N([C@H](C)CO)C[C@H]1C | nt | 0 | nt | nt
Cc1ccc2c(c1)CO[C@]21O[C@H](CCO)C[C@H](O)[C@H]1O | 44* | 0 | 8 | 6
O=C(NCC[C@H]1CC[C@H](NC(=O)C2CCCC2)[C@@H](CO)O1)c1ccc(F)cc1 | 29* | 0 | -5 | 8
CCOC(=O)c1cnc(SCC(=O)OC)nc1N | -2 | 0 | nt | nt
Cc1cc(C)nc(NC(=NCCc2c[nH]c3ccccc23)NC(=O)c2ccco2)n1 | nt | nt | 128* | nt
Cc1ccc(S(=O)(=O)Nc2ccc3c(c2)C(=O)N([C@H](C)CO)C[C@H](C)[C@H](CN(C)S(C)(=O)=O)OCCCC[C@H](C)O3)cc1 | 18 | 0 | nt | 0
C[C@@H]1CN([C@H](C)CO)C(=O)c2cc(C#Cc3ccc(F)cc3)cnc2O[C@@H]1CN(C)C | 81* | 1 | -4 | 0
C[C@H](CO)N1C[C@H](C)[C@@H](CN(C)C(=O)c2ccc(F)cc2)Oc2ncc(C#CCN(C)C)cc2C1=O | -1 | -1 | 8 | -4
COc1ccc2c3c(n(C)c2c1)[C@H](CO)N(C(=O)Nc1ccc(F)cc1)CC31CN(C(=O)c2cccnc2)C1 | 25* | 0 | nt | nt
CCC(CC)NC(=O)c1cc2c(C)nn(Cc3ccccc3Cl)c2s1 | nt | nt | 11 | nt

Source: PubChem BioAssay (Broad Institute)
